Measurements published in ChEMBL document CHEMBL3526049 (Drug Metab Dispos, 2012).

Legend:
Rattus norvegicus [1] = assay: Drug metabolism in BCRP knockout Sprague-Dawley rat assessed as metabolite to parent ratio treated with sulfasalazine at 20 mg/kg, po; format: ADME, organism-based; set-up: dose 20 mg/kg, route oral; settings: in vivo
How it was run: (§1)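 Male Sprague-Dawley knockout or age/weight-matched wild-type rats with femoral artery and vein cannulas. Crossover design: day 0 i.v. bolus 5 mg/kg sulfasalazine in water at pH 9–10, then day 3 gavage 20 mg/kg in 0.5% carboxymethyl cellulose/PBS pH 7.4. Arterial plasma was sampled to 24 h. Sulfasalazine and sulfapyridine were measured by LC-MS/MS (1–5000 ng/ml). Parameters are noncompartmental; n = 4–8, mean ± S.D.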

[2] = Half life in wild-type Sprague-Dawley rat treated with sulfasalazine at 20 mg/kg, po by LC-MS/MS analysis; format: ADME, organism-based; set-up: dose 20 mg/kg, route oral; settings: in vivo
How it was run: (§2)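 Male Sprague-Dawley knockout rats or wild-type rats matched for age and weight, with femoral artery and vein cannulas. Crossover design: sulfasalazine 5 mg/kg iv bolus (water, pH 9–10) on day 0, then 20 mg/kg oral gavage (0.5% carboxymethyl cellulose in PBS, pH 7.4) on day 3. Arterial plasma collected 0–24 h. Sulfasalazine and sulfapyridine measured by LC-MS/MS; noncompartmental parameters; mean ± S.D., n = 4 to 8.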

Rattus norvegicus [3] = assay: AUC (infinity) in wild-type Sprague-Dawley rat treated with sulfasalazine at 20 mg/kg, po by LC-MS/MS analysis; format: ADME, organism-based, Plasma; set-up: time infinity, dose 20 mg/kg, route oral; settings: in vivo; how it was run: as §1
Rattus norvegicus [4] = assay: Cmax in MDR1A knockout Sprague-Dawley rat treated with sulfasalazine at 20 mg/kg, po by LC-MS/MS analysis; format: ADME, organism-based; set-up: dose 20 mg/kg, route oral; settings: in vivo; how it was run: as §1
[5] = Tmax in wild-type Wistar rat at 20 mg/kg, po by LC-MS/MS analysis; format: ADME, organism-based; set-up: dose 20 mg/kg, route oral; settings: in vivo
How it was run: (§3)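 Male Wistar wild-type rats and Mrp2-deficient TR⁻ rats with femoral artery and vein cannulas. Sulfasalazine given as an iv bolus (5 mg/kg, water at pH 9–10) and by oral gavage, each followed by arterial plasma sampling over 24 h. Sulfasalazine and sulfapyridine measured by LC-MS/MS; noncompartmental parameters; mean ± S.D., n = 3.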

[6] = AUC (infinity) in MRP2-deficient Wistar rat at 20 mg/kg, po by LC-MS/MS analysis; format: ADME, organism-based; set-up: time infinity, dose 20 mg/kg, route oral; settings: plasma
How it was run: (§4)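 Male Wistar wild-type or Mrp2-deficient TR⁻ rats with femoral artery and vein cannulas. Sulfasalazine was given as a 5 mg/kg i.v. bolus and as a 20 mg/kg oral dose. Arterial plasma was sampled to 24 h and analysed for parent and sulfapyridine by LC-MS/MS. Noncompartmental parameters; n = 3, mean ± S.D.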

Rattus norvegicus [7] = assay: Cmax in MRP2 knockout Sprague-Dawley rat treated with sulfasalazine at 20 mg/kg, po by LC-MS/MS analysis; format: ADME, organism-based; set-up: dose 20 mg/kg, route oral; settings: in vivo; how it was run: as §1
[8] = Cmax in wild-type Wistar rat at 20 mg/kg, po by LC-MS/MS analysis; format: ADME, organism-based; set-up: dose 20 mg/kg, route oral; settings: in vivo; how it was run: as §4
[9] = AUC (infinity) in wild-type Wistar rat at 20 mg/kg, po by LC-MS/MS analysis; format: ADME, organism-based; set-up: dose 20 mg/kg, route oral, time infinity; settings: plasma; how it was run: as §4
[10] = Tmax in MRP2-deficient Wistar rat at 20 mg/kg, po by LC-MS/MS analysis; format: ADME, organism-based; set-up: dose 20 mg/kg, route oral; settings: in vivo; how it was run: as §3
[11] = Tmax in BCRP knockout Sprague-Dawley rat treated with sulfasalazine at 20 mg/kg, po by LC-MS/MS analysis; format: ADME, organism-based; set-up: dose 20 mg/kg, route oral; settings: in vivo; how it was run: as §2
Rattus norvegicus [12] = assay: Drug metabolism in wild-type Wistar rat assessed as metabolite to parent ratio treated with sulfasalazine at 20 mg/kg, po; format: ADME, organism-based; set-up: dose 20 mg/kg, route oral; settings: in vivo; how it was run: as §4
Rattus norvegicus [13] = assay: Drug metabolism in wild-type Sprague-Dawley rat assessed as metabolite to parent ratio treated with sulfasalazine at 20 mg/kg, po; format: ADME, organism-based; set-up: dose 20 mg/kg, route oral; settings: in vivo; how it was run: as §1
Rattus norvegicus [14] = assay: Drug metabolism in MRP2-deficient Wistar rat assessed as metabolite to parent ratio treated with sulfasalazine at 20 mg/kg, po; format: ADME, organism-based; set-up: dose 20 mg/kg, route oral; settings: in vivo; how it was run: as §4
Rattus norvegicus [15] = assay: Drug metabolism in MRP2 knockout Sprague-Dawley rat assessed as metabolite to parent ratio treated with sulfasalazine at 20 mg/kg, po; format: ADME, organism-based; set-up: dose 20 mg/kg, route oral; settings: in vivo; how it was run: as §1
Rattus norvegicus [16] = assay: Cmax in BCRP knockout Sprague-Dawley rat treated with sulfasalazine at 20 mg/kg, po by LC-MS/MS analysis; format: ADME, organism-based; set-up: dose 20 mg/kg, route oral; settings: in vivo; how it was run: as §1
[17] = Tmax in MRP2 knockout Sprague-Dawley rat treated with sulfasalazine at 20 mg/kg, po by LC-MS/MS analysis; format: ADME, organism-based; set-up: dose 20 mg/kg, route oral; settings: in vivo; how it was run: as §2
Rattus norvegicus [18] = assay: Drug metabolism in MDR1A knockout Sprague-Dawley rat assessed as metabolite to parent ratio treated with sulfasalazine at 20 mg/kg, po; format: ADME, organism-based; set-up: dose 20 mg/kg, route oral; settings: in vivo; how it was run: as §1
[19] = Tmax in wild-type Sprague-Dawley rat treated with sulfasalazine at 20 mg/kg, po by LC-MS/MS analysis; format: ADME, organism-based; set-up: dose 20 mg/kg, route oral; settings: in vivo; how it was run: as §2
Rattus norvegicus [20] = assay: AUC (infinity) in MDR1A knockout Sprague-Dawley rat treated with sulfasalazine at 20 mg/kg, po by LC-MS/MS analysis; format: ADME, organism-based, Plasma; set-up: time infinity, dose 20 mg/kg, route oral; settings: in vivo; how it was run: as §1
[21] = Cmax in MRP2-deficient Wistar rat at 20 mg/kg, po by LC-MS/MS analysis; format: ADME, organism-based; set-up: dose 20 mg/kg, route oral; settings: in vivo; how it was run: as §4
[22] = Half life in MRP2-deficient Wistar rat at 20 mg/kg, po by LC-MS/MS analysis; format: ADME, organism-based; set-up: dose 20 mg/kg, route oral; settings: in vivo; how it was run: as §3
[23] = Half life in MRP2 knockout Sprague-Dawley rat treated with sulfasalazine at 20 mg/kg, po by LC-MS/MS analysis; format: ADME, organism-based; set-up: dose 20 mg/kg, route oral; settings: in vivo; how it was run: as §2
Rattus norvegicus [24] = assay: AUC (infinity) in BCRP knockout Sprague-Dawley rat treated with sulfasalazine at 20 mg/kg, po by LC-MS/MS analysis; format: ADME, organism-based, Plasma; set-up: dose 20 mg/kg, route oral, time infinity; settings: in vivo; how it was run: as §1
[25] = Half life in wild-type Wistar rat at 20 mg/kg, po by LC-MS/MS analysis; format: ADME, organism-based; set-up: dose 20 mg/kg, route oral; settings: in vivo; how it was run: as §3
Rattus norvegicus [26] = assay: AUC (infinity) in MRP2 knockout Sprague-Dawley rat treated with sulfasalazine at 20 mg/kg, po by LC-MS/MS analysis; format: ADME, organism-based, Plasma; set-up: dose 20 mg/kg, route oral, time infinity; settings: in vivo; how it was run: as §1
[27] = Tmax in MDR1A knockout Sprague-Dawley rat treated with sulfasalazine at 20 mg/kg, po by LC-MS/MS analysis; format: ADME, organism-based; set-up: dose 20 mg/kg, route oral; settings: in vivo; how it was run: as §2
Rattus norvegicus [28] = assay: Cmax in wild-type Sprague-Dawley rat treated with sulfasalazine at 20 mg/kg, po by LC-MS/MS analysis; format: ADME, organism-based; set-up: dose 20 mg/kg, route oral; settings: in vivo; how it was run: as §1
[29] = Half life in BCRP knockout Sprague-Dawley rat treated with sulfasalazine at 20 mg/kg, po by LC-MS/MS analysis; format: ADME, organism-based; set-up: dose 20 mg/kg, route oral; settings: in vivo; how it was run: as §2
[30] = Half life in MDR1A knockout Sprague-Dawley rat treated with sulfasalazine at 20 mg/kg, po by LC-MS/MS analysis; format: ADME, organism-based; set-up: dose 20 mg/kg, route oral; settings: in vivo; how it was run: as §2

SMILES: Nc1ccc(S(=O)(=O)Nc2ccccn2)cc1 [SULFAPYRIDINE]
- Ratio (Rattus norvegicus [1]): 4.6
- half-life [2]: 2.3 h
- AUC (Rattus norvegicus [3]): 21992 ng.Eq.hr/ml
- Cmax (Rattus norvegicus [4]): 2525 ng.Eq/ml
- Tmax [5]: 4 h
- AUC(0-inf) [6]: 15400 ng·h/mL
- Cmax (Rattus norvegicus [7]): 2499 ng.Eq/ml
- Cmax [8]: 4320 ng/mL
- AUC(0-inf) [9]: 29400 ng·h/mL
- Tmax [10]: 4 h
- Tmax [11]: 4 h
- Ratio (Rattus norvegicus [12]): 16
- Ratio (Rattus norvegicus [13]): 50
- Ratio (Rattus norvegicus [14]): 34
- Ratio (Rattus norvegicus [15]): 22
- Cmax (Rattus norvegicus [16]): 2843 ng.Eq/ml
- Tmax [17]: 4.4 h
- Ratio (Rattus norvegicus [18]): 24
- Tmax [19]: 5 h
- AUC (Rattus norvegicus [20]): 14985 ng.Eq.hr/ml
- Cmax [21]: 3240 ng/mL
- half-life [22]: 1.7 h
- half-life [23]: 1.6 h
- AUC (Rattus norvegicus [24]): 14576 ng.Eq.hr/ml
- half-life [25]: 2.3 h
- AUC (Rattus norvegicus [26]): 12675 ng.Eq.hr/ml
- Tmax [27]: 7 h
- Cmax (Rattus norvegicus [28]): 4764 ng.Eq/ml
- half-life [29]: 1.7 h
- half-life [30]: 1.3 h
